Variants at the floor of the assay were thinned out.
B1: tRNA (parent)
chain: GUUCCGUUGGCGUAAUGGUAACGCGUCUCCCUCCUAAGGAGAAGACUGCGGGUUCGAGUCCCGUACGGAACG

Variants of: B1
Assay: yeast fitness relative to wild type (ratio to wild type); higher = fitter; tRNA-Arg(CCU), competitive growth, 37 C, YPD
Summary of the method: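 For this measurement, the tRNA-Arg(CCU) gene was varied by chemical synthesis at a 3% per-site mutation rate across 69 sites, and each variant was placed at the native genomic locus in Saccharomyces cerevisiae. The pooled strains went through a 24-hour competition in YPD at 37°C in six parallel replicates, with amplicons from start and end populations read by 100-nucleotide paired-end sequencing. Darwinian fitness relative to wild type followed from the change in each genotype's frequency. Genotypes needed ≥ 100 starting reads, and estimates < 0.5 were set to 0.5.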

Row | Variant | yeast fitness
1 | C11A C27G G50A U64G | ≤ 0.5
2 | G10C G67A | 0.673
3 | G10C G67C | 0.67
4 | C11A G23U A36U | ≤ 0.5
5 | C11A C24U C27A C62G | ≤ 0.5
6 | C11A A21G C62G | 0.655
7 | C11A A14G A20U C22G C24U G48C G52A | 0.57
8 | C11A G38C | 0.586
9 | C11A G38A | 0.579
10 | G10C G41C C62U C66G A70G | ≤ 0.5
11 | G10C U26A C33U A70G | ≤ 0.5
12 | C11A A14G A43C A57G U59C G63A A70G | ≤ 0.5
13 | C11A C22G C29G U53A C55G | ≤ 0.5
14 | C11A U26A U54A | ≤ 0.5
15 | G10U A69C | 0.827
16 | C11A C46U | 0.712
17 | C11A A15U A20C C34G C66U | ≤ 0.5
18 | C11A A15G C33U A37G | ≤ 0.5
19 | C11A C24U C34A A37U | ≤ 0.5
20 | C11A U13A A20G C61U A69C | ≤ 0.5
21 | C11A U28A C61G C62G | 0.556
22 | C11A U19C C24G C30U C31U C61U G67C | ≤ 0.5
23 | C11A G23A C30U C31G | ≤ 0.5
24 | C11A A14G U19G A43C U53A C62A C66U | ≤ 0.5

Row | Variant | yeast fitness
25 | C11A U16C G18C C61A G67A | ≤ 0.5
26 | C11A G25C C29U A57G | ≤ 0.5
27 | C11A U19A C29A U32A G48C C55G | ≤ 0.5
28 | C11A C30U C31U A36G G39C A45U G52C C60A | ≤ 0.5
29 | G10U A40G G58A G68C | 0.631
30 | C11A G18A G67A | ≤ 0.5
31 | G10C U13A G25A | 0.534
32 | C11A C22A C29G A69G | 0.576
33 | G10U G17A C24A | 0.643
34 | C11A U28C C29U C34G A36G | ≤ 0.5
35 | C11A G18A C46U | 0.61
36 | C11A A42G C61A | 0.618
37 | C11A G25A C46G A57U | ≤ 0.5
38 | C11A C27G C31A | 0.543
39 | C11A C49A C62A | ≤ 0.5
40 | C11A C31A G44C | ≤ 0.5
41 | C11A A15U U16C A21U A36C A37U | ≤ 0.5
42 | G10C U28G G39A C49A | ≤ 0.5
43 | C11A U13A A20U C29G A36G C46U G58A | ≤ 0.5
44 | C11A G23C C33U A43U A45C G58A A69C | ≤ 0.5
45 | G10C G63A C66U | ≤ 0.5
46 | C11A C27G U64A A65G G67U | ≤ 0.5
47 | C11A G23C G39C C61A C62G A65U | ≤ 0.5
48 | C11A G18A A36G A42C C66U | 0.658

Row | Variant | yeast fitness
49 | C11A A14G G25C C29G | ≤ 0.5
50 | G10U C24G A45G | ≤ 0.5
51 | C11A G51A | 0.618
52 | C11A A43U C62G A70U | ≤ 0.5
53 | G10C U16G C31A U32G A45G | ≤ 0.5
54 | C11A A42G A43U C46U | 0.532
55 | C11A A42G A43U C46U G67A A69C | ≤ 0.5
56 | C11A G23A U32C U47C | ≤ 0.5
57 | C11A C34A A40G G44C A70U | ≤ 0.5
58 | G10C G52C | ≤ 0.5
59 | C11A G12C G63A | ≤ 0.5
60 | C11A G41A C66G | 0.536
61 | C11A U16C C33U A37C | ≤ 0.5
62 | C11A G67U | 0.584
63 | C11A C27G C34A A42C U54C C60A C62G A70U | 0.624
64 | C11A A20U G38A A45C | ≤ 0.5
65 | C11A C24U U32A U35C | 0.566
66 | C11A C55U G63A C66G | ≤ 0.5
67 | C11A A43G G50C G56C | ≤ 0.5
68 | C11A G63A | 0.681
69 | C11A A14C C34A A70U | ≤ 0.5
70 | C11A C49A C66U | ≤ 0.5
71 | C11A C66U | 0.569
72 | C11A A40G C66U | ≤ 0.5

Row | Variant | yeast fitness
73 | C11A C27G U35A A43U U54C | 0.556
74 | C11A A45C U53C | 0.645
75 | C11A A15C C34A C66A | ≤ 0.5
76 | C11A C27U U28C A57C C62A | 0.716
77 | G10C G50U | ≤ 0.5
78 | C11A C24G C30G | 0.599
79 | C11A G44C C46A U53A G63C | 0.866
80 | C11A A70C | 0.593
81 | C11A A70G | 0.774
82 | C11A U64A | 0.635
83 | C11A C27G A70C | ≤ 0.5
84 | C11A C62G A70U | 0.542
85 | C11A C31A G44C C60A | ≤ 0.5
86 | C11A C22G C29U U32C | 0.706
87 | C11A C30U C49G | 0.579
88 | G10C U32C | 0.73
89 | G10C U32A | 0.53
90 | C11A A42G C49U A65C | ≤ 0.5
91 | C11A A15U | 0.658
92 | C11A A15G | 0.711
93 | C11A A36G A69C | 0.562
94 | C11A A14G A43C A57G U59C A70G | 0.542
95 | C11A U13A | 0.603
96 | C11A C30G A45U C60A | 0.537

Row | Variant | yeast fitness
97 | C11A C34G G67A | ≤ 0.5
98 | C11A U16C G18C A36G G56C | ≤ 0.5
99 | C11A A36G A43C A69U | ≤ 0.5
100 | C11A C24U C31U | 0.547
101 | C11A G39A C61U C62A | 0.624
102 | C11A U47C G51C | ≤ 0.5
103 | G10C U13C A15C C24U U54C C60A C62A | ≤ 0.5
104 | C11A C27A C29A A42C U47A G52A U59C | 0.503
105 | C11A U13C C27A C60A | ≤ 0.5
106 | G10C U53A | ≤ 0.5
107 | C11A G52C | 0.596
108 | G10C G39C G51A | ≤ 0.5
109 | C11A A21C A43G C60U C62U A70C | ≤ 0.5
110 | G10U G17A C24A C66G | 0.595
111 | C11A C34G | ≤ 0.5
112 | C11A C24G U47G | ≤ 0.5
113 | C11A A40G C49G C62G | 0.794
114 | C11A U13G C24G C34G G52A | ≤ 0.5
115 | C11A U32C A65U | 0.565
116 | C11A G25C C29U A65U | ≤ 0.5
117 | C11A C27U C31A | ≤ 0.5
118 | C11A A20G G39A G51A U53A C66U | ≤ 0.5
119 | C11A U13A A20G | 0.561
120 | C11A A21G A40G | 0.571

Row | Variant | yeast fitness
121 | C11A C46U A57C C66A | ≤ 0.5
122 | C11A C30U C33G A40G | ≤ 0.5
123 | G10C U47C G67C | 0.536
124 | C11A G25A A43G A65C | ≤ 0.5
125 | C11A U19A C29A U32A G44U G58A | ≤ 0.5
126 | C11A A21C A42C C61U | ≤ 0.5
127 | C11A A21U G58C A70C | ≤ 0.5
128 | G10C U35G A43C U47C C55U C66U | ≤ 0.5
129 | C11A A15G A40G | 0.824
130 | C11A U28C A43G A65C | ≤ 0.5
131 | C11A C31U A37C C66U | ≤ 0.5
132 | C11A U19G | 0.669
133 | C11A C27G C31A G68A | ≤ 0.5
134 | C11A U32A | ≤ 0.5
135 | G10C U26A C27U C34U C49U | 0.602
136 | C11A A42G A43G C61A | ≤ 0.5
137 | C11A C27G C31U G68A | ≤ 0.5
138 | C11A A43G G58C C62U | ≤ 0.5
139 | C11A A57G A69U | ≤ 0.5
140 | C11A G17C A43G | ≤ 0.5
141 | C11A C27A | 0.654
142 | C11A C27U | 0.646
143 | C11A A42G | 0.631
144 | C11A C30G C34G | 0.579

Row | Variant | yeast fitness
145 | C11A C31U G41C A43C C60G | ≤ 0.5
146 | C11A U32C A70C | 0.549
147 | G10C U19A C31G C34A A42G | ≤ 0.5
148 | C11A C34A G52C | 0.541
149 | C11A A42C G58A | 0.742
150 | G10C G63A | 0.59
151 | G10C G63C | ≤ 0.5
152 | C11A U32A C33U | 0.548
153 | C11A A21G | 0.774
154 | C11A A15G C22G C61U G68A | ≤ 0.5
155 | C11A C62A C66U | 0.629
156 | C11A C22A | 0.626
157 | C11A C34U A42G | ≤ 0.5
158 | C11A A37C A45G | ≤ 0.5
159 | C11A G25A | 0.572
160 | C11A A36G C49G C60U G68A | ≤ 0.5
161 | C11A A40G A43U U59G | ≤ 0.5
162 | C11A C24U G48A | ≤ 0.5
163 | G10C U13C C24G C55U | 0.64
164 | C11A A14G C31G C34G C61U | ≤ 0.5
165 | C11A U26G G44A G52A | 0.55
166 | C11A G48A C55U | ≤ 0.5
167 | C11A A20G C46U G50C C60A A70C | 0.632

— the RNAGym collection of RNA variant scans (doi:10.1126/science.aae0568)
